Calls of active or inactive are those of the source. The rule behind the calls is not given here.
Experiments:
[1] = target: T1, D(2) dopamine receptor (Homo sapiens, UniProt P14416); assay: Displacement of [3H]-raclopride from human dopamine D2L receptor expressed in F1pIn CHO cells after 60 mins by scintillation counting analysis; format: cell-based
Method in brief: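 Binding in whole D2L-FlpIn CHO cells with [3H]raclopride as radioligand. Mean of three to four experiments, each run in duplicate.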

[2] = target: T1, D(2) dopamine receptor; assay: Antagonist activity at human dopamine D2L receptor expressed in F1pIn CHO cells assessed as inhibition of ERK1/2 phosphorylation incubated for 5 mins by AlphaScreen assay; format: cell-based
Method in brief: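 Functional affinity (KB) from interaction studies against varying dopamine concentrations, read out as pERK1/2 levels in D2L-FlpIn CHO cells. Data fitted by Gaddum–Schild analysis. Mean of three to four experiments, each run in duplicate.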

[3] = target: T2, 5-hydroxytryptamine receptor 2A (Homo sapiens, UniProt P28223); assay: Displacement of [3H]ketanserin from human 5-HT2A receptor expressed in F1pIn CHO cell membranes after 1 hr by scintillation counting method
T2 sequence (P28223 whole entry): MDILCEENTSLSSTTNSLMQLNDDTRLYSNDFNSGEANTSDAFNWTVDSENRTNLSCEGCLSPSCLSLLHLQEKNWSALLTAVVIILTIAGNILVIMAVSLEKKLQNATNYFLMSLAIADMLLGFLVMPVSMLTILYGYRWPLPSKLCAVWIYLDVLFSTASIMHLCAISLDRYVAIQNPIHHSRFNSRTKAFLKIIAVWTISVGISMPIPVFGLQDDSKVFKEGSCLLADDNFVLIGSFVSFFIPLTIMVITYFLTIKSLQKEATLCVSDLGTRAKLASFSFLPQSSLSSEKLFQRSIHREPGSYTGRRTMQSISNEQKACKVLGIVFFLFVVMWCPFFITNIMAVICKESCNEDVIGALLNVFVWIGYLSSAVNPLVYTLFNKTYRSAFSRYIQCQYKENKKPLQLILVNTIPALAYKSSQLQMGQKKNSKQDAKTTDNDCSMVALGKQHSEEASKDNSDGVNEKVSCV
Method in brief: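 Binding in 5-HT2A-FlpIn CHO cell membranes with [3H]ketanserin as radioligand. Mean of three to four experiments, each run in duplicate.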

[4] = target: T2, 5-hydroxytryptamine receptor 2A; assay: Antagonist activity at human 5-HT2A receptor expressed in F1pIn CHO cells assessed as inhibition of serotonin-induced myo-inositol 1 phosphate accumulation after 1 hr by HTRF assay; format: functional, cell-based
Method in brief: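 Functional affinity (KB) from interaction studies against varying serotonin concentrations in an IP1 accumulation assay in 5-HT2A-FlpIn CHO cells. Mean of three to four experiments, each run in duplicate.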

[5] = target: T1, D(2) dopamine receptor; assay: Antagonist activity at human dopamine D2L receptor expressed in F1pIn CHO cells assessed as inhibition of ERK1/2 phosphorylation by time-course assay; format: cell-based
[6] = target: Muscarinic acetylcholine receptor M1 (Homo sapiens) (UniProt P11229); assay: Agonist activity at human mAChR1 receptor expressed in F1pIn CHO cells assessed as induction of intracellular calcium mobilization
Sequence of Muscarinic acetylcholine receptor M1 (Homo sapiens) (P11229 whole entry, looked up): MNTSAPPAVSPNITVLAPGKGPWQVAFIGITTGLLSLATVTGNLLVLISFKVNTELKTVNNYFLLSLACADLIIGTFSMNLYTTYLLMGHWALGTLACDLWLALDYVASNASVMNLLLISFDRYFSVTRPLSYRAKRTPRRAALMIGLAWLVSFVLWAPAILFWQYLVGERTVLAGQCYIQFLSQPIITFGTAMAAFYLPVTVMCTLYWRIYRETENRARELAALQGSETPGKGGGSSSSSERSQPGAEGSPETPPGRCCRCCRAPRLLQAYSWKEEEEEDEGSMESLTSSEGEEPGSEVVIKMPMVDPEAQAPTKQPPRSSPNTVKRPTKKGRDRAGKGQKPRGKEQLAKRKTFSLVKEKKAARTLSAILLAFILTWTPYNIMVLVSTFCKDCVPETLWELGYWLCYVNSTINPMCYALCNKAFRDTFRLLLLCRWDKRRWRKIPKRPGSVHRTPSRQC

[7] = target: Muscarinic acetylcholine receptor M1 (Homo sapiens) (UniProt P11229); assay: Agonist activity at human mAChR1 receptor expressed in F1pIn CHO cells assessed as induction of intracellular calcium mobilization relative to acetylcholine
[8] = target: T1, D(2) dopamine receptor; assay: Agonist activity at human dopamine D2L receptor expressed in F1pIn CHO cells assessed as induction of ERK1/2 phosphorylation incubated for 5 mins by AlphaScreen assay relative to FBS; format: cell-based
Method in brief: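 D2L-FlpIn CHO cells, pERK1/2 assay. Emax is given as a percentage of the maximal response to FBS. Mean of four to six experiments, each run in duplicate.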

[9] = target: T1, D(2) dopamine receptor; assay: Agonist activity at human dopamine D2L receptor expressed in F1pIn CHO cells assessed as […] forskolin-mediated cAMP accumulation incubated for 30 mins by AlphaScreen assay; format: functional, cell-based
Method in brief: (§1)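 D2L-FlpIn CHO cells. Agonist concentration–response curves were measured for cAMP signalling and for ERK1/2 phosphorylation. Mean of four to six experiments, each run in duplicate.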

[10] = target: T1, D(2) dopamine receptor; assay: Agonist activity at human dopamine D2L receptor expressed in F1pIn CHO cells assessed as […] forskolin-mediated cAMP accumulation incubated for 30 mins by AlphaScreen assay relative to ropinirole; format: functional, cell-based
Method in brief: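 D2L-FlpIn CHO cells, cAMP signalling. Emax is given as a percentage of the maximal response to ropinirole. Mean of four to six experiments, each run in duplicate.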

[11] = target: T1, D(2) dopamine receptor; assay: Agonist activity at human dopamine D2L receptor expressed in F1pIn CHO cells assessed as induction of ERK1/2 phosphorylation by time-course assay; format: cell-based
[12] = target: T1, D(2) dopamine receptor; assay: Agonist activity at human dopamine D2L receptor expressed in F1pIn CHO cells assessed as induction of ERK1/2 phosphorylation incubated for 5 mins by AlphaScreen assay; format: cell-based; method in brief: as §1

T1 sequence (P14416 whole entry): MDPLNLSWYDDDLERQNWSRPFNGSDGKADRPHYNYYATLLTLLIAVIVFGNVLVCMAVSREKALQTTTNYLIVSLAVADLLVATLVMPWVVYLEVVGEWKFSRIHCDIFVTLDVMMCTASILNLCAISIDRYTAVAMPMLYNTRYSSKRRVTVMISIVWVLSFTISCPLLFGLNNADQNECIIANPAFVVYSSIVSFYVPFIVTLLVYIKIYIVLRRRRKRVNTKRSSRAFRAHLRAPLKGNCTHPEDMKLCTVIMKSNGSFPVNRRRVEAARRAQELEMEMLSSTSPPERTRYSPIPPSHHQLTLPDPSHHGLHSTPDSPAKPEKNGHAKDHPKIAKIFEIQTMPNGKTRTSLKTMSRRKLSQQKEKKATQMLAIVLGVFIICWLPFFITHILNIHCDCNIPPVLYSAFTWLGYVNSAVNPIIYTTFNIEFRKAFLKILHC

SMILES	Ki [1] [nM]	Kb [2] [nM]	pKb [2]	Ki [3] [nM]	Kb [4] [nM]	pKb [4]	inhibition [5]	pEC50 [6]	Emax [7]	Emax [8] [%]	EC50 [9] [nM]	Emax [10] [%]	Activity [11]	EC50 [12] [nM]
O=C1COc2ccccc2N1CCCN1CCN(c2cccc(Cl)c2Cl)CC1	273	99	7	75.8	1860	5.73	Active	inactive	inactive	–	–	–	–	–
COc1ccccc1N1CCN(CCCN2C(=O)COc3ccccc32)CC1	42.7	7.8	8.11	275	578	6.24	Active	inactive	inactive	–	–	–	–	–
O=C1COc2ccccc2N1CCCN1CCC(c2noc3cc(F)ccc23)CC1	3.2	1.2	8.91	2.7	21.2	7.67	Active	inactive	inactive	–	–	–	–	–
O=C1COc2ccccc2N1CCCN1CCN(c2nsc3ccccc23)CC1	17.7	7	8.16	5.8	235	6.63	Active	–	–	–	–	–	–	–
O=C1COc2ccccc2N1CCCN1CCN(c2cccc3[nH]c(=O)oc23)CC1	1.7	–	–	568	1140	5.94	–	inactive	inactive	26	0.096	97	Active	0.64
O=C(Cc1ccccc1)NC1CCN(CCCN2C(=O)COc3ccccc32)CC1	834	2090	5.68	1040	1570	5.8	–	–	101%	–	–	–	–	–

From ChEMBL document CHEMBL4000143, “Proof of concept study for designed multiple ligands targeting the dopamine D2, serotonin 5-HT2A, and muscarinic M1 acetylcholine receptors” (J Med Chem, 2015)
